# Fewer inactive variants are shown than the library holds.
# B1: tRNA (parent)
# chain: GUUCCGUUGGCGUAAUGGUAACGCGUCUCCCUCCUAAGGAGAAGACUGCGGGUUCGAGUCCCGUACGGAACG
# Variants of: B1
# Test: yeast fitness relative to wild type (ratio to wild type); higher = fitter; tRNA-Arg(CCU), competitive growth, 37 C, YPD
# In short: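 Variants of the tRNA-Arg(CCU) gene, chemically synthesised with a 3% per-site mutation rate at 69 sites, were placed at the native genomic locus in Saccharomyces cerevisiae. The pooled strains were competed in YPD at 37°C for 24 hours in six parallel replicates. Gene amplicons from the start population and from each end population were read by 100-nucleotide paired-end sequencing. Darwinian fitness relative to wild type came from changes in genotype frequencies; genotypes needed ≥ 100 starting reads, and estimates < 0.5 were set to 0.5.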
row,Variant,yeast fitness
1,U19C U32C A40C G41A,0.674
2,U19G C49U A69C,≤ 0.5
3,A20C A21G G58C,0.698
4,A20C A37G C49G U53A C60U,0.527
5,U19G G25A G67A,0.934
6,A20C A42C,0.603
7,U19G G58A C66U,0.857
8,U19G G50A G51C C55G C61U,≤ 0.5
9,U19G A43U A65G G68A,0.512
10,U19G C33U A40C A45C,≤ 0.5
11,A20C A21G G23A C66A,≤ 0.5
12,U19G A21U C29G A37U,≤ 0.5
13,A20C A37C U53C G63C,≤ 0.5
14,A20C A36U A45C C49G,≤ 0.5
15,A20C A37C C49G,≤ 0.5
16,U19G C22U C31U A40U A69U,0.569
17,U19G A43C U53C C55G A70U,≤ 0.5
18,U19G C22U A70G,0.624
19,U19G A42U C46U,0.569
20,U19G G25A,0.958
21,U19G C29U C49U,≤ 0.5
22,U19G A37G C66U A69U,0.691
23,A20C A21C G39A U53A,≤ 0.5
24,A20C A37C G63A,≤ 0.5

row,Variant,yeast fitness
1,U19G G44A,0.953
2,U19G C30A C49U,0.602
3,A20C A36G U47C,0.658
4,A20C A36U A45U U53A,≤ 0.5
5,U19G A43U C61G,0.559
6,A20C A21G A45U,0.91
7,U19G C49G,0.69
8,U19G,0.975
9,U19C U47C,0.905
10,U19C U47A,0.896
11,U19G C55G,0.651
12,U19G A57G A70U,0.731
13,A20C A40U G48A C61A G68A,≤ 0.5
14,U19G A20C U26C U28C,≤ 0.5
15,U19G U64A A65G G67U,0.606
16,A20C A21C,0.608
17,U19G C22U C31U A40U A65C G68A,≤ 0.5
18,U19G A43C U53C C55G C66U,≤ 0.5
19,U19G C31A G39C C62G G68A,≤ 0.5
20,U19G G58C,1.03
21,A20C A21U C27G U35G C46A A70C,≤ 0.5
22,U19G C29U G39C A42U G67A,0.537
23,U19G A40G C49A,≤ 0.5
24,U19G C49U U54C C62A,≤ 0.5

row,Variant,yeast fitness
1,U19G C31A U35A C55G G58C,0.519
2,U19C U32G,0.655
3,U19G C66U,0.831
4,U19G C66A,0.53
5,U19G C33U C34U,≤ 0.5
6,U19G C22G A36C A57G C60A C66G,≤ 0.5
7,U19G U53A,0.506
8,A20C A21U C27G A42U,≤ 0.5
9,U19G C29U A40C A65G,≤ 0.5
10,U19G U32C G52A G58C,≤ 0.5
11,U19G A43C C49U U53C C55G,≤ 0.5
12,U19G C22U C30U C31U A40U G67A,≤ 0.5
13,U19G C29A U54A,≤ 0.5
14,A20C A37C A43G U54A,≤ 0.5
15,U19G A20U U53G,≤ 0.5
16,U19C U28C G67C,0.638
17,A20C A36C A45C,0.592
18,A20C A21G C46U C60G,≤ 0.5
19,U19G G41U,0.691
20,U19G G41C,0.622
21,U19G U47C,0.972
22,A20C A36U,0.635
23,A20C A36C,≤ 0.5
24,U19G C30U C62G,0.603

row,Variant,yeast fitness
1,U19C U35C,0.81
2,U19G C22U C31U A40U,0.586
3,U19G U32G U53G,≤ 0.5
4,A20C A40G G52C,≤ 0.5
5,A20C A21U C33G A57C,≤ 0.5
6,U19G C49U C60A C66G,≤ 0.5
7,U19G U59A A69U,≤ 0.5
8,U19G G44A G48A G50C,≤ 0.5
9,U19G G25A G39A,0.597
10,U19G U35C A40U,≤ 0.5
11,U19G A36C,0.529
12,U19G U35C A43U A65G G68A,≤ 0.5
13,U19G C27G C34A A42U,≤ 0.5
14,A20C A37C A43G,0.57
15,A20C A21G G56C C66U,≤ 0.5
16,U19C U32C C60A C61A,0.731
17,U19G A20U G56A,0.789
18,A20C A37G G56C C66U,≤ 0.5
19,A20C A40U A43U A70U,≤ 0.5
20,U19G A21U C33A C49A,≤ 0.5
21,U19G A20C U26C G41A C62G,≤ 0.5
22,U19G G39A,1.07
23,U19G G39C,0.75
24,U19G A37G A57G A70U,≤ 0.5

row,Variant,yeast fitness
1,A20C A37U U59G C66A,0.656
2,U19G C34U G68C,0.591
3,A20C A21G A70C,0.803
4,U19G U47G G58C,≤ 0.5
5,U19C U28A C55G,≤ 0.5
6,U19G G48A C49A,0.574
7,U19G C49U C62A A69G,≤ 0.5
8,U19G C30A A43U,0.601
9,A20C A21G C24U U26C,≤ 0.5
10,U19C U53C U54A,≤ 0.5
11,U19G C29U A40C C60G C62A A65G,0.525
12,U19C U28C,0.992
13,A20C A36G C55U,0.556
14,U19G A70G,0.847
15,U19G U59C A69C,0.658
16,A20C A37C A43G C61U,≤ 0.5
17,U19G C49U C60A,≤ 0.5
18,U19G C30A A45U G56A G58C A69U,≤ 0.5
19,A20C A40U C60G A65C,≤ 0.5
20,U19C U35A G38A A42G A69G A70G,≤ 0.5
21,U19G G51C,0.537
22,A20C A40U C61A G68A,0.574
23,U19C U53A,0.689
24,U19G G38C A70U,0.501

row,Variant,yeast fitness
1,U19G C46A,0.932
2,U19G C46U,0.962
3,U19G A21C C55G U59A,≤ 0.5
4,A20C A40G A42U G50A G51C,≤ 0.5
5,A20C A21U C27G U35G,0.521
6,U19G G41C A43U,0.512
7,U19G A20U G58C,0.716
8,U19C U53C G56A,0.622
9,U19G C29A,0.56
10,A20C A21C C62G,≤ 0.5
11,U19G C27U A37G U47C,≤ 0.5
12,U19G U32C,1.04
13,U19G U32A,0.735
14,A20C A37G,0.704
15,A20C A37U,0.817
16,A20C A21U G41A,≤ 0.5
17,A20C A21G U64G,0.558
18,U19G C29U A40C,0.52
19,U19G C22G C34U,0.559
20,A20C A36G A45U A65G,0.614
21,U19G U28C A37G C66U A69U,0.524
22,U19G C22U C31U A40U C55G A65C,≤ 0.5
23,U19G A21U C46U,0.809
24,A20C A40G A42U G50A G51C A70C,0.563

row,Variant,yeast fitness
1,U19G U26C C29G A57U A69U A70C,≤ 0.5
2,A20C A40C,0.788
3,A20C A40U,0.855
4,A20C A21G C24U,0.647
5,U19C U64G,0.789
6,U19C U64C,0.893
7,U19C U64A,0.898
8,U19G A20U C30U G48A,0.577
9,A20C A21C C30G G39C A42G,0.631
10,A20C A40U A43C,0.699
11,U19G A43U A70C,0.716
12,U19G G23A U35G,≤ 0.5
13,A20C A36U A65U,≤ 0.5
14,U19G A20U C27G C66U,≤ 0.5
15,U19C U32C U64A,0.501
16,U19G A65G A70C,0.733
17,U19G C30A A45U G58C A69U,≤ 0.5
18,U19G G56A G67U,≤ 0.5
19,U19G C49U G50U,≤ 0.5
20,A20C A21U C27G A42U A70G,≤ 0.5
21,U19G A45C A70U,0.557
22,A20C A21G C66U,0.737
23,U19G A20U G67A,0.743

# From the RNAGym collection of RNA variant scans (doi:10.1126/science.aae0568)
